# Results: ChEMBL document CHEMBL2021883, “Amino acid, dipeptide and pseudodipeptide conjugates of ring-substituted 8-aminoquinolines: synthesis and evaluation of anti-infective, β-haematin inhibition and cytotoxic activities” (Eur J Med Chem, 2012)
# Calls of active or inactive are those of the source. Unless noted, no cut-off for these calls is given here.
# How the values were obtained:
# [1] = Selectivity index, ratio of IC50 for african green monkey Vero cells to IC50 for chloroquine-sensitive Plasmodium falciparum D6; type: toxicity, cell-based; details: Vero cells versus Plasmodium falciparum D6, read-out: Ratio IC50
# [2] = test system: Mycobacterium intracellulare; assay: Antimicrobial activity against Mycobacterium intracellulare ATCC 23068 by Franzblau method; type: functional, organism-based
# [3] = test system: Aspergillus fumigatus; assay: Antifungal activity against Aspergillus fumigatus; type: functional, organism-based
# Method in brief: (§1)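 Yeasts and A. fumigatus were tested by broth microdilution following the NCCLS antifungal standards. The highest test concentration was 20.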
# [4] = test system: Escherichia coli; assay: Antimicrobial activity against Escherichia coli ATCC 35218 by CLSI method; type: functional, organism-based
# [5] = test system: Staphylococcus aureus; assay: Antimicrobial activity against methicillin-resistant Staphylococcus aureus ATCC 43300 by CLSI method; type: functional, organism-based
# [6] = test system: Candida albicans; assay: Fungicidal activity against Candida albicans at 20 ug/ml; type: functional, organism-based
# Method in brief: (§2)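 Broth dilution antifungal testing followed the NCCLS reference method for yeasts, with 20 as the highest test concentration. MIC was the lowest concentration with no detectable growth. MFC was the lowest concentration killing the organism.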
# [7] = test system: Candida albicans; assay: Antifungal activity against Candida albicans at 20 ug/ml; type: functional, organism-based; method in brief: as §2
# [8] = test system: Plasmodium berghei; assay: Antimalarial activity against Plasmodium berghei blood-schizont in mouse malaria model assessed as elimination of parasitemia at 100 mg/kg, po for 4 days for 4 days measured after 7 days; type: functional, organism-based; design: dose 100 mg/kg
# Method in brief: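 P. berghei-infected mice, 6 per group, received compound orally once daily for 4 days at 10, 25, 50 or 100 mg/kg/day. "Active" meant all treated animals were parasitaemia-negative up to D+7. "Curative" meant complete parasite elimination with survival to D+60. Outcomes were recorded as cured/total.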
# [9] = test system: Staphylococcus aureus; assay: Antimicrobial activity against Staphylococcus aureus ATCC 29213 by CLSI method; type: functional, organism-based
# [10] = test system: Leishmania donovani; assay: Antileishmanial activity against Leishmania donovani promastigote by Alamar Blue assay; type: functional, organism-based
# [11] = test system: Plasmodium falciparum; assay: Antimalarial activity against chloroquine-resistant Plasmodium falciparum W2 assessed as plasmodial LDH activity; type: functional, organism-based
# [12] = Selectivity index, ratio of IC50 for african green monkey Vero cells to IC50 for chloroquine-resistant Plasmodium falciparum W2; type: toxicity, cell-based; details: Vero cells versus Plasmodium falciparum W2, read-out: Ratio IC50
# [13] = Inhibition of beta-hematin formation; type: functional
# [14] = test system: Pseudomonas aeruginosa; assay: Antimicrobial activity against Pseudomonas aeruginosa ATCC 27853 by CLSI method; type: functional, organism-based
# Method in brief: (§3)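 Antibacterial testing used CLSI/NCCLS broth dilution for aerobically growing bacteria, with 20 as the highest test concentration.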
# [15] = test system: Plasmodium berghei; assay: Antimalarial activity against Plasmodium berghei blood-schizont in mouse malaria model assessed as elimination of parasitemia at 100 mg/kg, po for 4 days for 4 days measured after 4 days; type: functional, organism-based; design: dose 100 mg/kg
# [16] = test system: Vero; assay: Cytotoxicity against african green monkey Vero cells upto 23.8 […] by neutral dye assay; type: cell-based, Chlorocebus sabaeus
# Method in brief: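 Vero monkey kidney cells were exposed to compound up to a highest concentration of 23.8, with viability read by neutral red uptake.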
# [17] = test system: Cryptococcus neoformans; assay: Antifungal activity against Cryptococcus neoformans; type: functional, organism-based; method in brief: as §1
# [18] = test system: Plasmodium falciparum; assay: Antimalarial activity against chloroquine-sensitive Plasmodium falciparum D6 assessed as plasmodial LDH activity; type: functional, organism-based
# [19] = test system: Mycobacterium intracellulare; assay: Bactericidal activity against Mycobacterium intracellulare ATCC 23068 at 20 ug/ml by Franzblau method; type: functional, organism-based
# [20] = test system: Staphylococcus aureus; assay: Antimicrobial activity against methicillin-resistant Staphylococcus aureus ATCC 43300 at 20 ug/ml by CLSI method; type: functional, organism-based
# [21] = test system: Staphylococcus aureus; assay: Bactericidal activity against methicillin-resistant Staphylococcus aureus ATCC 43300 at 20 ug/ml by CLSI method; type: functional, organism-based
# Method in brief: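 MBC is the lowest concentration that kills the organism. 20 was the highest concentration tested.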
# [22] = test system: Mycobacterium intracellulare; assay: Antimicrobial activity against Mycobacterium intracellulare ATCC 23068 at 20 ug/ml by Franzblau method; type: functional, organism-based
# [23] = test system: Escherichia coli; assay: Bactericidal activity against Escherichia coli ATCC 35218 at 20 ug/ml by CLSI method; type: functional, organism-based; method in brief: as §3
# [24] = test system: Pichia kudriavzevii; assay: Fungicidal activity against Candida krusei at 20 ug/ml; type: functional, organism-based; method in brief: as §2
# [25] = test system: Pichia kudriavzevii; assay: Antifungal activity against Candida krusei at 20 ug/ml; type: functional, organism-based; method in brief: as §2
# [26] = test system: Nakaseomyces glabratus; assay: Antifungal activity against Candida glabrata; type: functional, organism-based; method in brief: as §1
# [27] = test system: Escherichia coli; assay: Antimicrobial activity against Escherichia coli ATCC 35218 at 20 ug/ml by CLSI method; type: functional, organism-based; method in brief: as §3
# [28] = test system: Candida albicans; assay: Antifungal activity against Candida albicans; type: functional, organism-based; method in brief: as §1
# [29] = test system: Pichia kudriavzevii; assay: Antifungal activity against Candida krusei; type: functional, organism-based; method in brief: as §1
# [30] = Leishmania donovani, read-out: IC50
# [31] = Plasmodium falciparum, W2, read-out: IC50
# [32] = Plasmodium falciparum, D6, read-out: IC50
Structure (SMILES),selectivity ratio [1],Activity [2],Activity [3],Activity [4],Activity [5],Activity [6],Activity [7],IC90 [10],"IC50 [10, 30] [µg/mL]","IC50 [11, 31] [µg/mL]",selectivity ratio [12],IC50 [13] [µM],Activity [14],IC50 [16],IC50 [17] [µg/mL],MFC [17] [µg/mL],MIC [17] [µg/mL],"IC50 [18, 32] [µg/mL]",Activity [19],IC90 ([10]; Leishmania donovani) [µg/mL],further results
COc1cc(NC(C)CCCNC(=O)[C@H](CCCN)NC(=O)[C@@H](N)CCCN)c2nc(C(C)(C)C)ccc2c1 (stereo partly specified),> 9.5,inactive,inactive,inactive,inactive,inactive,inactive,inactive,20,2,> 11.9,85,inactive,Non-toxic,3.5,5,5,2.5,–,–,Activity [8]: inactive; Activity [9]: inactive; Activity [15]: inactive
COc1cc(NC(C)CCCNC(=O)[C@@H](CCCCN)NC(=O)[C@H](N)CCCCN)c2nc(C(C)(C)C)ccc2c1 (stereo partly specified),> 5,inactive,inactive,inactive,inactive,inactive,inactive,inactive,–,2.8,> 8.5,> 1000,inactive,Non-toxic,6.5,10,10,4.76,–,–,Activity [8]: inactive; Activity [9]: inactive; IC50 [10]: Not Active; Activity [15]: inactive
COc1cc(NC(C)CCCNC(=O)C[C@H](NC(=O)[C@@H](N)CCCCN)C(=O)O)c2nc(C(C)(C)C)ccc2c1 (stereo partly specified),> 6.2,inactive,inactive,–,inactive,inactive,inactive,–,9.4,2.8,> 8.5,131,inactive,Non-toxic,3.5,5,5,3.8,inactive,31,Activity [20]: inactive; IC50 [4]: 15 µg/mL; MIC [4]: 20 µg/mL; Activity [21]: inactive; Activity [22]: inactive; Activity [23]: inactive
COc1cc(NC(C)CCCNC(=O)C[C@@H](NC(=O)[C@H](N)CCCN)C(=O)O)c2nc(C(C)(C)C)ccc2c1 (stereo partly specified),> 9.5,inactive,inactive,inactive,inactive,inactive,inactive,inactive,–,3.4,> 7,> 1000,inactive,Non-toxic,4.86,10,10,2.5,–,–,Activity [24]: inactive; Activity [9]: inactive; IC50 [10]: Not Active; Activity [25]: inactive; IC50 [26]: 13.7 µg/mL; MFC [26]: 20 µg/mL; MIC [26]: 20 µg/mL
COc1cc(NC(C)CCCNC(=O)CC[C@H](NC(=O)[C@@H](N)CCCNC(=N)N)C(=O)O)c2nc(C(C)(C)C)ccc2c1 (stereo partly specified),> 10.3,inactive,inactive,inactive,inactive,inactive,inactive,inactive,–,2,> 11.9,96,inactive,Non-toxic,15,20,20,2.3,–,–,Activity [8]: inactive; Activity [9]: inactive; IC50 [10]: Not Active; Activity [15]: inactive
COc1cc(NC(C)CCCNC(=O)[C@@H](CCCN)NC(=O)[C@H](N)CCCN)c2nc(C(C)(C)C)ccc2c1 (stereo partly specified),> 5,–,inactive,inactive,inactive,inactive,inactive,–,20,3.3,> 7.21,39,inactive,Non-toxic,3.5,5,5,4.76,inactive,38,Activity [20]: inactive; IC50 [2]: 10 µg/mL; MIC [2]: 20 µg/mL; Activity [27]: inactive; Activity [21]: inactive; Activity [23]: inactive
COc1cc(NC(C)CCCNC(=O)C[C@H](NC(=O)[C@@H](N)CCCNC(=N)N)C(=O)O)c2nc(C(C)(C)C)ccc2c1 (stereo partly specified),> 7.2,inactive,inactive,–,inactive,inactive,inactive,inactive,–,2.8,> 8.5,115,inactive,Non-toxic,15,20,20,3.3,inactive,–,Activity [20]: inactive; IC50 [4]: 15 µg/mL; Activity [27]: inactive; IC50 [10]: Not Active; Activity [21]: inactive; Activity [22]: inactive; Activity [23]: inactive
COc1cc(NC(C)CCCNC(=O)[C@H](CCCNC(=N)N)NC(=O)[C@@H](N)CCCNC(=N)N)c2nc(C(C)(C)C)ccc2c1 (stereo partly specified),> 24.5,inactive,inactive,inactive,–,inactive,–,–,9,0.82,> 29,53,inactive,Non-toxic,2.5,5,5,0.97,inactive,31,IC50 [5]: 7 µg/mL; MBC [5]: 20 µg/mL; MIC [5]: 10 µg/mL; Activity [8]: Active; Activity [27]: inactive; Activity [22]: inactive; Activity [23]: inactive; IC50 [28]: 15 µg/mL; MIC [28]: 20 µg/mL
COc1cc(NC(C)CCCNC(=O)[C@@H](CCCNC(=N)N)NC(=O)[C@H](N)CCCNC(=N)N)c2nc(C(C)(C)C)ccc2c1 (stereo partly specified),–,inactive,inactive,inactive,–,inactive,inactive,–,20,–,–,> 1000,inactive,Non-toxic,3.55,10,10,–,inactive,34,IC50 [29]: 7.08 µg/mL; MFC [29]: 10 µg/mL; MIC [29]: 10 µg/mL; IC50 [5]: 5.96 µg/mL; MBC [5]: 20 µg/mL; MIC [5]: 10 µg/mL; IC50 [9]: 11.2 µg/mL; MBC [9]: 20 µg/mL; MIC [9]: 20 µg/mL; Activity [27]: inactive; IC50 [11]: Not Active; Activity [22]: inactive; Activity [23]: inactive; IC50 [26]: 12.4 µg/mL; MFC [26]: 20 µg/mL; MIC [26]: 20 µg/mL; IC50 [18]: Not Active
C[C@@H]1[C@H](O)[C@@H](C)/C=C/C=C/C=C/C=C/C=C/C=C/C=C/[C@H](O[C@@H]2O[C@H](C)[C@@H](O)[C@H](N)[C@@H]2O)C[C@@H]2O[C@](O)(C[C@@H](O)C[C@@H](O)[C@H](O)CC[C@@H](O)C[C@@H](O)CC(=O)O[C@H]1C)C[C@H](O)[C@H]2C(=O)O [AMPHOTERICIN B],–,–,–,–,–,–,–,–,–,–,–,–,–,–,–,1.5,–,–,–,0.35,MIC [28]: 0.63 µg/mL; MFC [26]: 0.625 µg/mL; MIC [26]: 0.31 µg/mL
